Measured values from ChEMBL document CHEMBL4725355, “Design, Synthesis, and Preclinical Evaluation of 3-Methyl-6-(5-thiophenyl)-1,3-dihydro-imidazo[4,5-b]pyridin-2-ones as Selective GluN2B Negative Allosteric Modulators for the Treatment of Mood Disorders” (J Med Chem, 2020).

Legend:
[1] = Drug level in Sprague-Dawley rat brain cerebellum at 0.03 mg/kg, iv after 120 min by LC-MS/MS analysis; type: ADME, organism-based; conditions: read-out: Drug uptake
Outline: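 Rats (n=3 per group) received a single IV dose of 0.03 mg/kg in 50% (w/v) PEG/water at pH 7.4 and were sacrificed at 5, 10, 30, 60 and 120 min. Cerebellum, cortex, striatum and hippocampus were weighed, homogenized and analyzed by LC-MS/MS, with levels normalized to tissue weight.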

Rattus norvegicus = experiment: Ex vivo receptor occupancy at GluN2B in po dosed Sprague-Dawley rat assessed as total plasma concentration causing 70% 3-[3H] 1-(azetidin-1-yl)-2-[6-(4-fluoro-3-methyl-phenyl)pyrrolo[3,2-b]pyridin-1-yl]-ethanone labelling measured after 60 mins by autoradiography; type: functional, organism-based
Outline: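 Oral dosing in rat at 8 dose levels, vehicle 20% HP-β-CD, 3 animals per group. Hippocampal GluN2B occupancy was measured ex vivo by autoradiography at 60 min post dose with the [3H] pyrrolopyridine tracer on brain slices. Labelling was expressed as percent of naïve control rats. EC70 was taken as the total (bound + unbound) plasma concentration giving 70% occupancy, with a 95% confidence interval.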

[2] = Intrinsic clearance in cynomolgus monkey liver microsomes at 1 uM after 5 to 60 mins in presence of NADPH by LC-MS/MS analysis; type: ADME, Macaca fascicularis, Microsome; conditions: time 5-60 min, read-out: CLH
Cytochrome P450 1A2 = target: T1, Cytochrome P450 1A2 (Homo sapiens, UniProt P05177); experiment: Inhibition of CYP1A2 in human liver microsomes using phenacetin as substrate measured after 15 mins by LC-MS/MS analysis; type: ADME
T1 sequence (P05177 whole entry): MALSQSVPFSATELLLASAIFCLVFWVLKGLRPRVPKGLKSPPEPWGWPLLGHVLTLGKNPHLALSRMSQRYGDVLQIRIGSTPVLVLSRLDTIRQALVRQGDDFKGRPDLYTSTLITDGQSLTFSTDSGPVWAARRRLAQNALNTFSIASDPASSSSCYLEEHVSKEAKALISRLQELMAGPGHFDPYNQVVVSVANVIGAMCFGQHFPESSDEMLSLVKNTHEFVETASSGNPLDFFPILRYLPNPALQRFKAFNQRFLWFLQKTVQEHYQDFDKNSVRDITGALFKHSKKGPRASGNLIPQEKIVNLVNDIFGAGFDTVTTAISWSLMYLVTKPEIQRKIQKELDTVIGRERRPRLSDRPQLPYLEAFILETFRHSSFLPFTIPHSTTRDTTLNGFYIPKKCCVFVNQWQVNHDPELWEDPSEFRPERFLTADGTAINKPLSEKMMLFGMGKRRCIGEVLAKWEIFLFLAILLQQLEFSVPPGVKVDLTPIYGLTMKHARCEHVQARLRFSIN
Outline: (§1)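 Human liver microsomes incubated with isoform-specific probe substrates and the test compound at concentrations up to 20 µM. IC50 derived from inhibition of metabolite formation; mean of two independent experiments, with known specific inhibitors as positive controls.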

Cytochrome P450 2C19 = Cytochrome P450 2C19 (Homo sapiens, UniProt P33261); experiment: Inhibition of CYP2C19 in human liver microsomes using S-mephenytoin as substrate measured after 15 mins by LC-MS/MS analysis; type: ADME; outline: as §1
Cytochrome P450 2C19, sequence (P33261 whole entry): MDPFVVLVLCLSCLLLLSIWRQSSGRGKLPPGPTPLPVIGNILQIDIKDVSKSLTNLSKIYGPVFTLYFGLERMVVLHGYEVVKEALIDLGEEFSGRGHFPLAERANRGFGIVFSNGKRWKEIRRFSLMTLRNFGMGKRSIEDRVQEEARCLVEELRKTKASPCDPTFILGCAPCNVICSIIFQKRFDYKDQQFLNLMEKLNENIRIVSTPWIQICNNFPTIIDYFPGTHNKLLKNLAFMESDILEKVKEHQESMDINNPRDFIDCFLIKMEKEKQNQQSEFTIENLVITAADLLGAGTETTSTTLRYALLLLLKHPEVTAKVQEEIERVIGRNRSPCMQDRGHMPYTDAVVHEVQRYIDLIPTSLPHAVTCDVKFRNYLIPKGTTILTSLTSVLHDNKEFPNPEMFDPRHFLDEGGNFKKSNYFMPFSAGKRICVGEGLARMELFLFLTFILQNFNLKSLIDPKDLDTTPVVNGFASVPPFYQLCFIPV

Cytochrome P450 3A4 [3] = target: T2, Cytochrome P450 3A4 (Homo sapiens, UniProt P08684); experiment: Inhibition of CYP3A4 in human liver microsomes using nifedipine as substrate measured after 15 mins by LC-MS/MS analysis; type: ADME; outline: as §1
T2 sequence (P08684 whole entry): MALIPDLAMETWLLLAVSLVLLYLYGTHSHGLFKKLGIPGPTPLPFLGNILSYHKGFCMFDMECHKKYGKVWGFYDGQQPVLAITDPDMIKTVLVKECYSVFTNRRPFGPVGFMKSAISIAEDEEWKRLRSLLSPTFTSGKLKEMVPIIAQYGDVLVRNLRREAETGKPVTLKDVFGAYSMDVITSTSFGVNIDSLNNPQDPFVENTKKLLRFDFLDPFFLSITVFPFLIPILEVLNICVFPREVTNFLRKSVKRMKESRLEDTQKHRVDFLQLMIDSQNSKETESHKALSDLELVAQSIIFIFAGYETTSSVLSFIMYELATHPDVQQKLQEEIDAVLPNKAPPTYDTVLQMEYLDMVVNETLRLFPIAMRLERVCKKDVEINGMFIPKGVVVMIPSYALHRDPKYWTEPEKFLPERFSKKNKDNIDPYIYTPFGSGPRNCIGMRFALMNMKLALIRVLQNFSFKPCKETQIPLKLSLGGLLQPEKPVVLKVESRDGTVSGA

Cytochrome P450 3A4 [4] = target: T2, Cytochrome P450 3A4; experiment: Time-dependent inhibition of CYP3A4 in human liver microsomes at 10 uM using nifedipine as substrate by LC-MS/MS analysis; type: ADME
Outline: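 CYP3A4 time-dependent inhibition in human liver microsomes. The compound (0.4 to 10 μM) was tested with and without 30 min preincubation. IC50 was taken from percent activity remaining versus vehicle, averaged over two independent experiments. A >2-fold IC50 shift after preincubation was the threshold for time-dependent inhibition.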

[5] = AUC (infinity) in dog at 0.5 mg/kg, po by LC-MS/MS analysis; type: ADME, organism-based, Canis lupus familiaris; parameters: time infinity, route oral, dose 0.5 mg/kg; conditions: in vivo
[6] = AUC (infinity) in mouse at 0.5 mg/kg, iv by LC-MS/MS analysis; type: ADME, organism-based; parameters: time infinity, route intravenous, dose 0.5 mg/kg; conditions: in vivo
[7] = Oral bioavailability in Sprague-Dawley rat at 2.5 mg/kg by LC-MS/MS analysis; type: ADME, organism-based; conditions: in vivo
[8] = Half life in Sprague-Dawley rat at 2.5 mg/kg, po by LC-MS/MS analysis; type: ADME, organism-based; conditions: in vivo
[9] = Cmax in Sprague-Dawley rat at 2.5 mg/kg, po by LC-MS/MS analysis; type: ADME, organism-based; parameters: route oral, dose 2.5 mg/kg; conditions: in vivo
Outline: (§2)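 Rat PK with IV and PO dosing, n=3. The usual doses were 0.5 mg/kg IV and 2.5 mg/kg PO in 20% HP-β-CD. One compound was instead given at 0.1 mg/kg IV and 0.5 mg/kg PO.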

[10] = Volume of distribution at steady state in Sprague-Dawley rat at 0.5 mg/kg, iv by LC-MS/MS analysis; type: ADME, organism-based; conditions: in vivo, read-out: Vdss
Outline: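 Rat PK at 0.5 mg/kg i.v. and 2.5 mg/kg p.o., vehicle 20% HP-β-CD. n=3, values given as mean ± SD.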

[11] = Clearance in Sprague-Dawley rat at 0.5 mg/kg, iv by LC-MS/MS analysis; type: ADME, organism-based; conditions: in vivo; outline: as §2
[12] = AUC (infinity) in mouse at 2.5 mg/kg, po by LC-MS/MS analysis; type: ADME, organism-based; parameters: route oral, time infinity, dose 2.5 mg/kg; conditions: in vivo
[13] = Solubility of compound in 30% sulfobutylether-beta-cyclodextrin; type: physicochemical
Outline: (§3)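 Solubility of the compound assessed in dosing excipients, including 30% SBE-β-CD, 50% PEG-400 and 20% HP-β-CD. The aim was a solution usable for rat dosing; the 20% HP-β-CD formulation was checked for a 0.1 mg/mL solution to support a 0.5 mg/kg dose.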

[14] = Solubility of compound in 50% polyethylene glycol 400; type: physicochemical; outline: as §3
[15] = Cmax in Sprague-Dawley rat at 250 mg/kg, po administered via gavage after 24 hrs using nanosuspension formulation by LC-MS/MS analysis; type: ADME, organism-based; parameters: route oral, time 24 hrs, dose 250 mg/kg; conditions: in vivo
Outline: (§4)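 Single oral gavage dose to male Sprague Dawley rats, 3 per dose level. Vehicles were a standard suspension in 5% HPMC (125, 250, 500 or 1000 mg/kg) or a nanosuspension (API:polymer 4:1), with stock diluted in vehicle on the day of dosing (100, 250 or 500 mg/kg). Blood was sampled at time points from 0.5 to 24 h.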

[16] = Tmax in Sprague-Dawley rat at 500 mg/kg, po administered via gavage after 24 hrs using nanosuspension formulation by LC-MS/MS analysis; type: ADME, organism-based; conditions: in vivo
Outline: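 Single oral gavage of a nanosuspension (API:polymer 4:1), diluted with vehicle on the dosing day, at 100, 250 or 500 mg/kg to male Sprague Dawley rats, 3 per dose. Plasma was sampled from 0.5 to 24 h.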

[17] = AUC (0 to 24 hrs) in Sprague-Dawley rat at 100 mg/kg, po administered via gavage after 24 hrs using nanosuspension formulation by LC-MS/MS analysis; type: ADME, organism-based; parameters: route oral, dose 100 mg/kg, time <=24; conditions: in vivo; outline: as §4
[18] = Cmax in Sprague-Dawley rat at 500 mg/kg/day, po administered as nanosuspension measured for 14 days measured post last dose by LC-MS/MS analysis; type: ADME, organism-based; parameters: route oral, time 14 day, dose 500 mg/kg/day; conditions: in vivo
Outline: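 Repeated daily oral dosing of the nanosuspension to rats for 14 days, up to 500 mg/kg/day.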

concentration at 2 h [1]: 6.9 ng/mL
Cp (Rattus norvegicus): 716 ng/mL
microsomal CLint at 1 µM [2]: 16.6 µL/min/mg
IC50 (Cytochrome P450 1A2): > 50 µM
IC50 (Cytochrome P450 2C19): > 50 µM
IC50 (Cytochrome P450 3A4 [3]): > 50 µM
TDI (Cytochrome P450 3A4 [4]): Not Active
AUC(0-inf) [5]: 268 ng·h/mL
AUC(0-inf) [6]: 156 ng·h/mL
bioavailability [7]: 132%
half-life [8]: 2.2 h
Cmax [9]: 479 ng/mL
Vd [10]: 1.9 L/kg
clearance [11]: 30 mL/min/kg
AUC(0-inf) [12]: 539 ng·h/mL
solubility [13]: < 1000 µg/mL
solubility [14]: < 1000 µg/mL
Cmax [15]: 12500 ng/mL
Tmax [16]: 3.3 h
AUC(0-t) [17]: 51900 ng·h/mL
Cmax [18]: 21700 ng/mL
Compound: Cn1c(=O)n(CC(=O)N2CCC2)c2cc(-c3ccc(C(F)(F)F)s3)cnc21
